# According to ChEMBL document CHEMBL4725245, “The synthesis and biological evaluation of nucleobases/tetrazole hybrid compounds: A new class of phosphodiesterase type 3 (PDE3) inhibitors” (Bioorg Med Chem, 2020):
# Test system: HeLa
# Assay: Antiproliferative activity against human HeLa cells assessed as reduction in cell viability after 24 hrs by MTT assay
# Format: functional, cell-based
# Details: not given
# Procedure, shortened: (§1)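 Cells held in DMEM with 10% heat-inactivated FBS, penicillin and streptomycin at 37 °C, 5% CO2. HeLa seeded at 5000 cells/well or MCF-7 at 10,000 cells/well, grown overnight, then exposed to compounds at 0.0–200.0 µM (two-fold steps) for 24 h. MTT 0.5 mg/mL for 4 h at 37 °C, formazan dissolved in DMSO, absorbance read at 545 nm with 630 nm reference.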
row,SMILES,IC50 [µM]
1,Nc1nc2c(ncn2CCCOc2ccc(-c3nnn[nH]3)cc2)c(=O)[nH]1,18.4
2,Nc1nc2c(ncn2CCCCOc2ccc(-c3nnn[nH]3)cc2)c(=O)[nH]1,68
3,O=c1ccnc(SCCCOc2ccc(-c3nnn[nH]3)cc2)[nH]1,57.7
4,Cn1cnc2c1c(=O)n(CCCOc1ccc(-c3nnn[nH]3)cc1)c(=O)n2C,61.1
5,O=c1ccnc(SCCCCOc2ccc(-c3nnn[nH]3)cc2)[nH]1,50.6
6,Cn1c(=O)c2c(ncn2CCCOc2ccc(-c3nnn[nH]3)cc2)n(C)c1=O,55.3
7,Nc1ncnc2c1ncn2CCCOc1ccc(-c2nnn[nH]2)cc1,21.1
8,O=c1cnn(CCCCOc2ccc(-c3nnn[nH]3)cc2)c(=O)[nH]1,63.3
9,Cn1cnc2c1c(=O)n(CCCCOc1ccc(-c3nnn[nH]3)cc1)c(=O)n2C,59.9
10,O=c1ccn(CCCOc2ccc(-c3nnn[nH]3)cc2)c(=O)[nH]1,38.9
11,Cn1c(=O)c2c(ncn2CCCCOc2ccc(-c3nnn[nH]3)cc2)n(C)c1=O,45.1
12,O=c1ccn(CCCCOc2ccc(-c3nnn[nH]3)cc2)c(=O)[nH]1,25.6
13,Nc1ncnc2c1ncn2CCCCOc1ccc(-c2nnn[nH]2)cc1,38.4
14,O=c1cnn(CCCOc2ccc(-c3nnn[nH]3)cc2)c(=O)[nH]1,49.3
15,CN(Cc1cnc2nc(N)nc(N)c2n1)c1ccc(C(=O)N[C@@H](CCC(=O)O)C(=O)O)cc1 [METHOTREXATE],27.9

# Test system: MCF7
# Assay: Antiproliferative activity against human MCF7 cells assessed as growth inhibition after 24 hrs by MTT assay
# Format: functional, cell-based
# Details: MCF7, 24 h
# Procedure, shortened: as §1
row,SMILES,IC50 [µM]
1,Nc1nc2c(ncn2CCCOc2ccc(-c3nnn[nH]3)cc2)c(=O)[nH]1,25.7
2,Nc1nc2c(ncn2CCCCOc2ccc(-c3nnn[nH]3)cc2)c(=O)[nH]1,90.5
3,O=c1ccnc(SCCCOc2ccc(-c3nnn[nH]3)cc2)[nH]1,80.7
4,Cn1cnc2c1c(=O)n(CCCOc1ccc(-c3nnn[nH]3)cc1)c(=O)n2C,73.3
5,O=c1ccnc(SCCCCOc2ccc(-c3nnn[nH]3)cc2)[nH]1,68.4
6,Cn1c(=O)c2c(ncn2CCCOc2ccc(-c3nnn[nH]3)cc2)n(C)c1=O,74.7
7,Nc1ncnc2c1ncn2CCCOc1ccc(-c2nnn[nH]2)cc1,29.4
8,O=c1cnn(CCCCOc2ccc(-c3nnn[nH]3)cc2)c(=O)[nH]1,76
9,Cn1cnc2c1c(=O)n(CCCCOc1ccc(-c3nnn[nH]3)cc1)c(=O)n2C,73.7
10,O=c1ccn(CCCOc2ccc(-c3nnn[nH]3)cc2)c(=O)[nH]1,54
11,Cn1c(=O)c2c(ncn2CCCCOc2ccc(-c3nnn[nH]3)cc2)n(C)c1=O,59.5
12,O=c1ccn(CCCCOc2ccc(-c3nnn[nH]3)cc2)c(=O)[nH]1,35.8
13,Nc1ncnc2c1ncn2CCCCOc1ccc(-c2nnn[nH]2)cc1,54.5
14,O=c1cnn(CCCOc2ccc(-c3nnn[nH]3)cc2)c(=O)[nH]1,65.6
15,CN(Cc1cnc2nc(N)nc(N)c2n1)c1ccc(C(=O)N[C@@H](CCC(=O)O)C(=O)O)cc1 [METHOTREXATE],49.2

# Target: cGMP-inhibited 3',5'-cyclic phosphodiesterase 3A (Homo sapiens, UniProt Q14432)
# Sequence (Q14432 whole entry): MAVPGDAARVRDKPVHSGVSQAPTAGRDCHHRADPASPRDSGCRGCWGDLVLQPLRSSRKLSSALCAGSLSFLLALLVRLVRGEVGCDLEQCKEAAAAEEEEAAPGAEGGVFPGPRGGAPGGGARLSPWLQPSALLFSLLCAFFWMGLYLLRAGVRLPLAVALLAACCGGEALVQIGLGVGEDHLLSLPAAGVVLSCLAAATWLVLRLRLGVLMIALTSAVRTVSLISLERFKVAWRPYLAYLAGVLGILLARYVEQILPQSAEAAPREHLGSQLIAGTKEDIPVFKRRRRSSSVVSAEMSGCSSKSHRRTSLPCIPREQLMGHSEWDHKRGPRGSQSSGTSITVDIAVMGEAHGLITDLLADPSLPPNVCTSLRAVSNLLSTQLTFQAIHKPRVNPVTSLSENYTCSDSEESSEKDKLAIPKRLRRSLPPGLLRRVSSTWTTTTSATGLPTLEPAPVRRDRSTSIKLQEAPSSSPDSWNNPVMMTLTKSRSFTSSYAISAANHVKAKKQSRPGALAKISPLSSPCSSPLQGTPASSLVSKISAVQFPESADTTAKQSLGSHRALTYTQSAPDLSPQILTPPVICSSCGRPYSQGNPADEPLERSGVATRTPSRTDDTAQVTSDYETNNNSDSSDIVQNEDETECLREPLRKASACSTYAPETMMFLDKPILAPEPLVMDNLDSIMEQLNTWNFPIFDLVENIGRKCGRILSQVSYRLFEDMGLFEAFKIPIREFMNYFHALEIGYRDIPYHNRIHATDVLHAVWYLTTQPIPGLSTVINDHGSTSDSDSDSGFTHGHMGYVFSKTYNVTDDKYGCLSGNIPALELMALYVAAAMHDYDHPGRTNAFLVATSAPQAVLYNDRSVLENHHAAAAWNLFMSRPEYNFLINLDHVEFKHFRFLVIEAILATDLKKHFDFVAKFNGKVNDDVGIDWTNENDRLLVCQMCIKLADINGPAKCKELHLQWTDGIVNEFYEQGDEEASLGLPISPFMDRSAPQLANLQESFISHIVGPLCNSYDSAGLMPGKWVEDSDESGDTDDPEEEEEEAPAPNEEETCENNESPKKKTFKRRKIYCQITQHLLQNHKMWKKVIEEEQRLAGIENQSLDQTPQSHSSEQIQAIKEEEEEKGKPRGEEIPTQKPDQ
# Assay: Inhibition of human PDE3A expressed in Sf9 cells using cAMP as substrate after 60 mins by IMAP TR-FRET assay
# Details: not given
row,SMILES,IC50 [µM]
1,O=c1ccnc(SCCCCOc2ccc(-c3nnn[nH]3)cc2)[nH]1,0.00513
2,Cn1c(=O)c2c(ncn2CCCOc2ccc(-c3nnn[nH]3)cc2)n(C)c1=O,0.00583
3,Nc1ncnc2c1ncn2CCCCOc1ccc(-c2nnn[nH]2)cc1,0.00391
4,O=C1CCc2cc(OCCCCc3nnnn3C3CCCCC3)ccc2N1 [CILOSTAZOL],0.00389
